Rows were chosen to be rich in hits. Some 4.6% of all compounds tested hit in one or more screens of this group.
CHO parental Ca: counter-screen for OX1R antagonists: effect in parental CHO cells; parental CHO-K1, ATP-induced calcium, Fluo-8 fluorescence; inhibition, % at 5.6 µM; 0.63% of 330,000 active; AID 463079;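 active means inhibition above that plate's mean sample inhibition plus 3 SD, cut at about 26% in these data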
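Test system: parental CHO cells; detection: calcium-sensitive Fluo-8 fluorescence; evaluation: percent inhibition of calcium signal; also added: ATP as calcium-mobilizing challenge; repeats: one well per compound; control set: ATP-challenged DMSO wells low, unchallenged DMSO wells high; compound: single nominal dose of 5.6 µM per compound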
TAAR1 antag: human TAAR1 antagonism; Q96RJ0; CHO RD-HGA16 TAAR1, Fluo-8 calcium fluorescence, antagonist; inhibition, % at 3 µM; 1.5% of 360,000 active; AID 624466;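 active means inhibition above a per-plate cutoff, the mean inhibition of test compounds on that plate plus 3 SD, cut at about 49% in these data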
Target sequence (Q96RJ0 whole entry, looked up): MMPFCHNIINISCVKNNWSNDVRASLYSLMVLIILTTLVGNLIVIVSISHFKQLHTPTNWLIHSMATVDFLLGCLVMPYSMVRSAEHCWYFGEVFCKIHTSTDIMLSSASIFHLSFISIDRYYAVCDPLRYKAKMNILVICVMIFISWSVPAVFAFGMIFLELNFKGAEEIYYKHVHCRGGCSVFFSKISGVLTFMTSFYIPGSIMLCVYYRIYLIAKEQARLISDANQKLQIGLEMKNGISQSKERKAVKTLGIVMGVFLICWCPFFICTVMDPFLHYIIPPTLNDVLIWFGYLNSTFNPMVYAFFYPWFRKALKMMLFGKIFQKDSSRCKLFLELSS
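System: RD-HGA16 CHO cells with stable hTAAR1 and Gα16 | Probe or stimulus: EC80 β-phenethylamine stimulus | Dosing: 3 µM, single point | Times: Dye loading 75 min at 37 °C, then 30 min room temperature | Measured by: Fluo-8 calcium-sensitive fluorescence | Read-out basis: % inhibition of agonist calcium response | Replicates: n of 1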
GPR7 antag: human neuropeptides B/W receptor 1 antagonism; P48145; GPR7-expressing cells, fluorescence antagonist assay; inhibition, % at 4.4 µM; 1.1% of 290,000 active; in the data active means inhibition above about 16%, passing the limit was not always enough;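 further: cells stimulated with the agonist NPW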
Target sequence (P48145 whole entry, looked up): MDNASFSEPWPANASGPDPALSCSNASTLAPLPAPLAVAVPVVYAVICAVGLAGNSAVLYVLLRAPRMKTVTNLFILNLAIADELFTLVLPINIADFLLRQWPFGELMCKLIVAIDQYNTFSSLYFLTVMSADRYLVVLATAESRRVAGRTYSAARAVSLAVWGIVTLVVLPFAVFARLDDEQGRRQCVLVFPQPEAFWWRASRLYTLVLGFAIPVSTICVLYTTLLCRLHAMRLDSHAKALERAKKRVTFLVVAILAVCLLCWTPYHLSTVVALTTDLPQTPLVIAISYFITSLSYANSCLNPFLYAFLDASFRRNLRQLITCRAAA
TAAR1 agonist: human TAAR1 agonism | CHO RD-HGA16 TAAR1, Fluo-8 calcium fluorescence; vehicle wells 0%, saturating PEA agonist 100% | AID 624467 | 0.99% of 360,000 active | Q96RJ0 | activation, % at 3 µM;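 active means activation above the mean activation of all test compounds in the run plus 3 SD, cut at about 38% in these data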
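System: CHO RD-HGA16 cells carrying human TAAR1 plus Gα16; Incubation: 17-24 h seeding, 75 min 37 °C dye, 30 min RT; Measured by: Fluo-8 fluorescence, 5 s baseline then 140 s kinetic read; Control set: DMSO and PEA EC100; Replication: single well for each compound.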
OX1R antag-1: antagonists of human orexin 1 receptor (OX1R) | inhibition, % at 6.6 µM | O43613 | AID 485270 | OX1R-expressing cells, FRET antagonist read-out | 1.8% of 330,000 active; in the data active means inhibition mostly above about 38%, no sharp cut-off; inactive means mostly below about 40%
OX1R antag-2: antagonists of human orexin 1 receptor | 0.43% of 330,000 active | CHO/OX1R cells, Fluo-8 calcium fluorescence, orexin A | AID 434989 | inhibition, % at 5 µM | O43613;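 active means inhibition above its plate's threshold, mean inhibition of all tested compounds on the plate plus 3 SD, cut at about 37% in these data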
OX1R Fluo8 conf: confirmation of human orexin 1 receptor antagonists; shares compounds with OX1R antag-2; CHO/OX1R cells, orexin A calcium Fluo-8 fluorescence; inhibition, % at 5 µM; 38% of 1,100 active; AID 492963; in the data active means inhibition above about 29%
CHO Ca triplic: counter-screen for OX1R antagonists: effect in parental CHO cells; shares compounds with OX1R antag-2; parental CHO-K1, ATP-induced calcium, Fluo-8 fluorescence; inhibition, % at 5.6 µM; 9.3% of 1,100 active; AID 492965;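 active means inhibition above a per-plate limit, the mean inhibition of that plate's test compounds plus 3 SD, cut at about 25% in these data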
OX1R HTRF confirm: confirmation of human orexin 1 receptor antagonists, HTRF format | shares compounds with OX1R antag-1 | inhibition, % at 6.6 µM | OX1R-expressing cells, HTRF antagonist assay | 49% of 1,800 active; in the data active means inhibition above about 55%;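 further: CHO cells expressing OX1R stimulated with orexin A at about EC80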
CHO-K1 HTRF: signal in parental CHO-K1 cells, OX1R antagonist counter-screen; inhibition, % at 6.6 µM; 48% of 1,800 active; HTRF counterscreen; shares compounds with OX1R antag-1; in the data active means inhibition above about 17%
Each line names hits and unclear results; the compound was inactive in the other large screens (follow-up assays come after a bar, where shown).

Cc1ccc(NC(=O)CN2CCCC2c2cccs2)cc1S(=O)(=O)N1CCCCC1 (centres undefined)	OX1R antag-1 29.5, OX1R antag-2 43.3 (no result: GPR7 antag) | OX1R Fluo8 conf inactive | CHO Ca triplic inactive | OX1R HTRF confirm inactive | CHO-K1 HTRF inactive
COc1cccc(C(=O)NCC2CCCN2S(=O)(=O)c2ccccc2)c1 (centres undefined)	OX1R antag-1 49.2 (no result: GPR7 antag) | OX1R Fluo8 conf inactive | CHO Ca triplic inactive | OX1R HTRF confirm 62.9 | CHO-K1 HTRF inactive
CCCC(=O)Nc1ccc(-c2nc3cc(C)c(C)cc3o2)cc1	none | OX1R Fluo8 conf inactive | CHO Ca triplic inactive
O=C(COc1ccccc1F)Nc1cc(S(=O)(=O)Nc2cccc(Cl)c2)ccc1O	OX1R antag-1 40.1, OX1R antag-2 75.0 (no result: GPR7 antag) | OX1R Fluo8 conf 42.3 | CHO Ca triplic inactive | OX1R HTRF confirm 61.3 | CHO-K1 HTRF inactive
CCN(CCCCCN(C)C)Cc1cc2ccccc2o1	none
O=S(=O)(NCCOc1ccccc1Cl)c1ccc2oc3ccccc3c2c1	OX1R antag-1 99.0, OX1R antag-2 54.8 | OX1R Fluo8 conf inactive | CHO Ca triplic inactive | OX1R HTRF confirm 66.0 | CHO-K1 HTRF inactive
COc1cccc(-c2cc(C(=O)Nc3ccccc3SC)no2)c1	OX1R antag-1 60.5, OX1R antag-2 75.7 | OX1R Fluo8 conf 70.8 | CHO Ca triplic inactive | OX1R HTRF confirm 94.6 | CHO-K1 HTRF inactive
CSCCC(NC(=O)c1ccccc1)C(=O)NCCc1ccc2c(c1)OCCO2 (centres undefined)	none (no result: GPR7 antag)
Cc1ccc(OC(F)F)c(NC(=O)Nc2cccc(C(F)(F)F)c2)c1	OX1R antag-1 45.7 (no result: TAAR1 antag, TAAR1 agonist) | OX1R Fluo8 conf inactive | CHO Ca triplic inactive | OX1R HTRF confirm inactive | CHO-K1 HTRF inactive
CCOc1ccccc1NC(=O)COC(=O)C(CC(C)C)N1C(=O)C2CC=CCC2C1=O (centres undefined)	OX1R antag-1 60.0 | OX1R Fluo8 conf inactive | CHO Ca triplic inactive | OX1R HTRF confirm inactive | CHO-K1 HTRF inactive
CCOC1=C2[C@@H](CN(S(=O)(=O)c3ccc(C)cc3)[C@H]2c2ccccc2F)[C@H]2C(=O)N(C3CCCCC3)C(=O)[C@H]2C1	none (no result: CHO parental Ca, GPR7 antag, OX1R antag-1, OX1R antag-2)
Cc1cc(NC(=O)CN(C)CC(=O)Nc2ccc(Cl)c(C(F)(F)F)c2)no1	TAAR1 agonist 40.8, OX1R antag-2 40.2 (no result: GPR7 antag) | OX1R Fluo8 conf inactive | CHO Ca triplic inactive
O=C(N/N=C/c1ccc([N+](=O)[O-])o1)C(=O)Nc1ccc(C(=O)O)cc1	none
COc1ccc(N(CC(=O)NC(C)c2ccccc2)S(=O)(=O)c2c(C)noc2C)cc1 (centres undefined)	OX1R antag-1 67.4 | OX1R Fluo8 conf inactive | CHO Ca triplic inactive | OX1R HTRF confirm 65.5 | CHO-K1 HTRF inactive
Cc1cc(=O)[nH]c(SCC(=O)Nc2ccc(Br)cc2)c1C#N	OX1R antag-1 92.6, OX1R antag-2 41.6 | OX1R Fluo8 conf inactive | CHO Ca triplic inactive | OX1R HTRF confirm inactive | CHO-K1 HTRF inactive
Cc1ccc(S(=O)(=O)/N=C2\C=C(NS(=O)(=O)c3ccccc3)C(=O)c3ccccc32)c(C)c1	none (no result: CHO parental Ca, GPR7 antag, OX1R antag-1, OX1R antag-2)
Cc1ccc(SCC(=O)OCC(=O)NCc2cccs2)cc1C	none (no result: GPR7 antag)
COc1ccc(S(=O)(=O)N(C)C[C@H]2Oc3ccc(NC(=O)c4ccncc4)cc3C(=O)N([C@H](C)CO)C[C@@H]2C)cc1	none (no result: GPR7 antag)
COc1ccc2c(Cl)c(C(=O)N/N=C/c3c(C)[nH]c4ccccc34)sc2c1	OX1R antag-1 65.3, OX1R antag-2 40.8 | OX1R Fluo8 conf 63.2 | CHO Ca triplic inactive | OX1R HTRF confirm 93.0 | CHO-K1 HTRF inactive
COc1ccc(NC(=O)N(C)C[C@H]2Oc3c(NC(=O)Nc4ccccc4)cccc3C(=O)N([C@H](C)CO)C[C@@H]2C)cc1	none (no result: GPR7 antag)
Cc1ccc(CCNC(=O)CN(c2ccc(C)cc2)S(=O)(=O)c2c(C)noc2C)cc1	OX1R antag-1 79.9, OX1R antag-2 59.6 | OX1R Fluo8 conf 29.5 | CHO Ca triplic inactive | OX1R HTRF confirm 79.7 | CHO-K1 HTRF inactive
CNC(=O)NC(=O)C(C)OC(=O)c1c2c(nc3ccccc13)/C(=C/c1cccs1)CC2 (centres undefined)	OX1R antag-1 66.4, OX1R antag-2 52.4 | OX1R Fluo8 conf 91.6 | CHO Ca triplic inactive | OX1R HTRF confirm 93.1 | CHO-K1 HTRF inactive
COc1cc(/C=C/C(=O)OCC(=O)N2CCCc3ccccc32)ccc1O	none (no result: GPR7 antag)
COc1ccc(C(=O)/C=C/c2cn(CN3CCN(C)CC3)c3ccccc23)cc1	OX1R antag-1 71.1 (no result: TAAR1 antag, TAAR1 agonist) | OX1R Fluo8 conf inactive | CHO Ca triplic inactive | OX1R HTRF confirm inactive | CHO-K1 HTRF inactive
O=C(CCCN1C(=O)/C(=C\c2ccco2)SC1=S)Nc1ccc2ccccc2c1	OX1R antag-1 84.9, OX1R antag-2 45.1 | OX1R Fluo8 conf 42.1 | CHO Ca triplic inactive | OX1R HTRF confirm 89.4 | CHO-K1 HTRF inactive
C/C(=N\Nc1nncc2ccccc12)c1cccc(OC(F)F)c1	none
Cc1cc(N/N=C/c2ccc(O)c(C)c2O)nc(-c2ccccc2O)n1	TAAR1 antag 56.6, OX1R antag-1 63.4, OX1R antag-2 50.7 | OX1R Fluo8 conf 39.5 | CHO Ca triplic inactive | OX1R HTRF confirm inactive | CHO-K1 HTRF 17.3
Cc1ccc(NC(=O)Cn2nc(C(=O)O)c3ccccc3c2=O)cc1S(=O)(=O)N1CCCCC1	OX1R antag-2 40.9 (no result: GPR7 antag) | OX1R Fluo8 conf inactive | CHO Ca triplic inactive
COc1cccc(C(C(=O)NC2CCCCC2)N(C(=O)c2ccco2)c2ccccc2OC)c1 (centres undefined)	none
C[C@H](O)[C@@H]1C(=O)N2CCc3c([nH]c4c(-c5ccccc5)cccc34)[C@@H]2C[C@@H]1N(C)CC1CCCCC1	none (no result: CHO parental Ca, GPR7 antag, OX1R antag-1, OX1R antag-2)
C=CC(COCc1ccccc1)N([C@@H](Cc1ccccc1)C(=O)OC)S(=O)(=O)c1ccccc1Br (some centres undefined)	OX1R antag-2 80.1 (no result: GPR7 antag) | OX1R Fluo8 conf inactive | CHO Ca triplic inactive
CCCN1CN(c2ccccc2)C(=S)N(c2ccccc2)C1	none
O=C(Nc1cccc(S(=O)(=O)NCc2ccco2)c1)c1cc(-c2ccccc2)nc2ccccc12	TAAR1 antag 59.0, OX1R antag-1 78.1, OX1R antag-2 45.6 | OX1R Fluo8 conf 41.5 | CHO Ca triplic inactive | OX1R HTRF confirm 73.7 | CHO-K1 HTRF inactive
FC(F)(F)c1nnc(Nc2ccc(Cl)cc2)s1	OX1R antag-2 42.4 | OX1R Fluo8 conf inactive | CHO Ca triplic inactive

Bioassay records: PubChem BioAssay, The Scripps Research Institute Molecular Screening Center
